Data on eleven compounds can be found in ChEMBL document CHEMBL3813629, “Antistaphylococcal Prenylated Acylphoroglucinol and Xanthones from Kielmeyera variabilis” (2016).

Values after ≈ are worked out from the molar mass of the structure shown. Active and inactive are the calls of the source.

Assay [1] deals with Staphylococcus aureus. Briefly: Antibacterial activity against […] Staphylococcus aureus SA1199B over expressing NorA MDR efflux pump after 18 hrs by MTT assay. It is filed as functional. A digest of the protocol:
(§1)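 Strains grown on nutrient agar 24 h at 37 °C; inoculum 1 × 10⁶ cfu/mL in normal saline, set against 0.5 McFarland standard. Samples dissolved in DMSO, diluted in cation-adjusted Mueller-Hinton broth (Ca²⁺ 20 mg/L, Mg²⁺ 10 mg/L), starting 1024 mg/L, twofold serial broth microdilution; 37 °C, 18 h; MTT added, 20 min; MIC = lowest concentration without yellow-to-blue change.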
On the technique in general: Formazan colour is commonly taken as a measure of viable cells.

Assay [2] deals with Staphylococcus aureus. Description: Antibacterial activity against […] Staphylococcus aureus XU212 expressing TetK efflux pump after 18 hrs by MTT assay. It counts as functional. An outline of the steps:
as §1

In assay [3] the test system is Staphylococcus aureus. Briefly: Antibacterial activity against […] Staphylococcus aureus ATCC 25923 after 18 hrs by MTT assay. It is filed as functional. A digest of the protocol: as §1
In assay [4] the test system is Staphylococcus aureus. Briefly: Antibacterial activity against MsrA macrolide-resistant Staphylococcus aureus RN4220 after 18 hrs by MTT assay. It is filed as functional. An outline of the steps: as §1
For assay [5], the system named is Staphylococcus aureus. Briefly: Antibacterial activity against […] Staphylococcus aureus EMRSA-15 after 18 hrs by MTT assay. It counts as functional. A digest of the protocol:
as §1

The test system of assay [6] is Staphylococcus aureus. Description: Antibacterial activity against […] Staphylococcus aureus EMRSA-16 after 18 hrs by MTT assay. It is filed as functional. An outline of the steps:
as §1

Assay [7] relates to Staphylococcus aureus. Description: […] activity against […] Staphylococcus aureus SA1199B over expressing NorA MDR efflux pump assessed as growth inhibition after 24 hrs using cell cultures pre-treated with compound for 24 hrs. It counts as functional, organism-based. An outline of the steps:
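MIC-plate wells from SA-1199B showing no growth sampled (10 μL) onto drug-free Mueller-Hinton agar, incubated 24 h; growth of colonies scored; bactericidal end point defined as ≥99.9% reduction versus starting inoculum. MBC plates themselves incubated 24 h at 37 °C before transfer.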

The term MIC denotes the smallest concentration in the dilution series that meets the test's criterion for growth inhibition.

In the case of `COc1cc([C@@H]2Oc3c(OC)cc4c(=O)c5ccccc5oc4c3O[C@H]2CO)ccc1O`, the MIC against Staphylococcus aureus [1] is above 512 µg/mL; against Staphylococcus aureus [2] (XU212, 18 h), above 512 µg/mL; against Staphylococcus aureus [3] (ATCC 25923, 18 h) it was above 512 µg/mL; with Staphylococcus aureus [4] (RN4220, 18 h), above 512 µg/mL; in the assay with Staphylococcus aureus [5] (EMRSA-15, 18 h), above 512 µg/mL; in the assay with Staphylococcus aureus [6] (EMRSA-16, 18 h) it was above 512 µg/mL.
With `COc1cc2c(=O)c3ccccc3oc2c(O)c1OC`, the MIC against Staphylococcus aureus [1] was 64 µg/mL (≈ 235 µM); in the assay with Staphylococcus aureus [2] (XU212, 18 h) it was 128 µg/mL (≈ 470 µM); against Staphylococcus aureus [3] (ATCC 25923, 18 h) it was 128 µg/mL (≈ 470 µM); in the assay on Staphylococcus aureus [4] (RN4220, 18 h), above 512 µg/mL; in the assay on Staphylococcus aureus [5] (EMRSA-15, 18 h) it was above 512 µg/mL; in the assay with Staphylococcus aureus [6] (EMRSA-16, 18 h) it was 64 µg/mL (≈ 235 µM).
`COc1c(O)ccc2oc3ccccc3c(=O)c12`: the MIC with Staphylococcus aureus [1] is 64 µg/mL (≈ 264 µM); in the assay on Staphylococcus aureus [2] (XU212, 18 h), 128 µg/mL (≈ 528 µM); with Staphylococcus aureus [3] (ATCC 25923, 18 h), 64 µg/mL (≈ 264 µM); in the assay on Staphylococcus aureus [4] (RN4220, 18 h) it was 64 µg/mL (≈ 264 µM); in the assay on Staphylococcus aureus [5] (EMRSA-15, 18 h), 64 µg/mL (≈ 264 µM); with Staphylococcus aureus [6] (EMRSA-16, 18 h), 32 µg/mL (≈ 132 µM).
Consider `CC(C)[C@H](C)CC[C@@H](C)[C@H]1CC[C@H]2[C@@H]3CC=C4C[C@@H](O)CC[C@]4(C)[C@H]3CC[C@]12C`, for which the MIC entry with Staphylococcus aureus [1], in the assay on Staphylococcus aureus [2], in the assay on Staphylococcus aureus [3], with Staphylococcus aureus [4], with Staphylococcus aureus [5] and in the assay with Staphylococcus aureus [6] was “inactive” each time.
As to `COc1cc2c(=O)c3ccccc3oc2cc1O`, the MIC was determined as 64 µg/mL (≈ 264 µM) in the assay with Staphylococcus aureus [1]; 64 µg/mL (≈ 264 µM) in the assay on Staphylococcus aureus [2] (XU212, 18 h); 64 µg/mL (≈ 264 µM) with Staphylococcus aureus [3] (ATCC 25923, 18 h); 64 µg/mL (≈ 264 µM) in the assay with Staphylococcus aureus [4] (RN4220, 18 h); 64 µg/mL (≈ 264 µM) in the assay on Staphylococcus aureus [5] (EMRSA-15, 18 h); 32 µg/mL (≈ 132 µM) in the assay on Staphylococcus aureus [6] (EMRSA-16, 18 h).
Take `COc1cc(OC)c2c(=O)c3cccc(O)c3oc2c1`: the MIC is 64 µg/mL (≈ 235 µM) in the assay with Staphylococcus aureus [1]; above 512 µg/mL against Staphylococcus aureus [2] (XU212, 18 h); 128 µg/mL (≈ 470 µM) in the assay with Staphylococcus aureus [3] (ATCC 25923, 18 h); above 512 µg/mL against Staphylococcus aureus [4] (RN4220, 18 h); above 512 µg/mL against Staphylococcus aureus [5] (EMRSA-15, 18 h); 64 µg/mL (≈ 235 µM) against Staphylococcus aureus [6] (EMRSA-16, 18 h).
With `COc1cc2c(=O)c3ccccc3oc2c(O)c1O`, the MIC was 32 µg/mL (≈ 124 µM) with Staphylococcus aureus [1]; 16 µg/mL (≈ 62 µM) against Staphylococcus aureus [2] (XU212, 18 h); 64 µg/mL (≈ 248 µM) in the assay on Staphylococcus aureus [3] (ATCC 25923, 18 h); 32 µg/mL (≈ 124 µM) against Staphylococcus aureus [4] (RN4220, 18 h); 64 µg/mL (≈ 248 µM) in the assay on Staphylococcus aureus [5] (EMRSA-15, 18 h); 16 µg/mL (≈ 62 µM) with Staphylococcus aureus [6] (EMRSA-16, 18 h).
Take `CCn1cc(C(=O)O)c(=O)c2cc(F)c(N3CCNCC3)cc21` [NORFLOXACIN]: the MIC with Staphylococcus aureus [1] was 32 µg/mL (≈ 100 µM); against Staphylococcus aureus [2] (XU212, 18 h) it was 8 µg/mL (≈ 25.1 µM); against Staphylococcus aureus [3] (ATCC 25923, 18 h), 0.5 µg/mL (≈ 1.57 µM); against Staphylococcus aureus [4] (RN4220, 18 h), 0.5 µg/mL (≈ 1.57 µM); against Staphylococcus aureus [5] (EMRSA-15, 18 h), 0.5 µg/mL (≈ 1.57 µM); in the assay with Staphylococcus aureus [6] (EMRSA-16, 18 h) it was 128 µg/mL (≈ 401 µM).
Turning to `CC[C@H](CC[C@@H](C)[C@H]1CC[C@H]2[C@@H]3CC=C4C[C@@H](O)CC[C@]4(C)[C@H]3CC[C@]12C)C(C)C`, the MIC entry in the assay on Staphylococcus aureus [1], in the assay with Staphylococcus aureus [2], in the assay with Staphylococcus aureus [3], in the assay on Staphylococcus aureus [4], in the assay with Staphylococcus aureus [5] and with Staphylococcus aureus [6] was “inactive” throughout.
Regarding `CC[C@H](/C=C/[C@@H](C)[C@H]1CC[C@H]2[C@@H]3CC=C4C[C@@H](O)CC[C@]4(C)[C@H]3CC[C@]12C)C(C)C`, the MIC entry with Staphylococcus aureus [1], with Staphylococcus aureus [2], in the assay with Staphylococcus aureus [3], with Staphylococcus aureus [4], in the assay with Staphylococcus aureus [5] and in the assay with Staphylococcus aureus [6] was “inactive” each time.
Consider `CCCCC(C(=O)OC)[C@]12C(=O)[C@](CC=C(C)C)(C[C@H](CC=C(C)C)C1(C)C)C(=O)C(C(=O)CCC)=C2O` (some centres not stated), for which the MIC against Staphylococcus aureus [1] worked out at 2 µg/mL (≈ 3.78 µM); against Staphylococcus aureus [2] (XU212, 18 h) it was 0.25 µg/mL (≈ 0.473 µM); against Staphylococcus aureus [3] (ATCC 25923, 18 h) it was 1 µg/mL (≈ 1.89 µM); against Staphylococcus aureus [4] (RN4220, 18 h) it was 0.25 µg/mL (≈ 0.473 µM); against Staphylococcus aureus [5] (EMRSA-15, 18 h) it was 1 µg/mL (≈ 1.89 µM); against Staphylococcus aureus [6] (EMRSA-16, 18 h) it was 0.5 µg/mL (≈ 0.946 µM). Moreover, the “growth inhibition (GI)” value in the assay on Staphylococcus aureus [7] was “Active”.
